Several values for one entry are separate records, joined by “and”; a condition that tells them apart may be missing. Equal values may be shown once.
Test system: HEK-293T
Assay: Multiplex assay against HEK293T
Assay type: toxicity, cell-based
Settings: human
Outline: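 Imaging took place on a CQ1 microscope at 37°C and 5% CO2 once compound had been added to live cells stained at seeding with Hoechst33342, BioTracker Green Microtubule Cytoskeleton Dye, MitoTracker Red and Annexin V Alexa Fluor 680. CellPathfinder machine-learning gating classed cells as Hoechst high-intensity objects or normal cells, classed normal cells as having healthy, pyknosed or fragmented nuclei, and classed pyknosed cells as mitotic or apoptotic. Tubulin, mitochondrial-mass and membrane-permeability phenotypes are per cents of the healthy-nucleus cells.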

[1] = 12 h, 1 µM, compound concentration 1 uM
[2] = 12 h, 10 µM, compound concentration 10 uM
[3] = 24 h, 1 µM, compound concentration 1 uM
[4] = 24 h, 10 µM, compound concentration 10 uM
[5] = 48 h, 1 µM, compound concentration 1 uM
[6] = 48 h, 10 µM, compound concentration 10 uM

CN(C)C/C=C/C(=O)Nc1ccc(C(=O)N2CCCC(Nc3ncc(Cl)c(-c4c[nH]c5ccccc45)n3)C2)cc1 (configuration not stated)
Population Apoptotic (%) [1]: 46% and 63%
Population Fragmented Nuclei (%) [1]: 8% and 6%
Population Healthy Nuclei (%) [1]: 55% and 64%
Population Hoechst High Intensity Objects (%) [1]: 30% and 23%
Population Membrane Permeable-Phenotype (%) [1]: 0%
Population Mitochondria Different-Phenotype (%) [1]: 87% and 89%
Population Mitotic Cells (%) [1]: 53% and 36%
Population Normal (%) [1]: 69% and 76%
Population Pyknosed Nuclei (%) [1]: 35% and 29%
Population Tubulin-Different-Phenotype (%) [1]: 69% and 70%
Total Cell Count [1]: 227 and 231
Population Apoptotic (%) [2]: 62% and 77%
Population Fragmented Nuclei (%) [2]: 12% and 7%
Population Healthy Nuclei (%) [2]: 57% and 64%
Population Hoechst High Intensity Objects (%) [2]: 35% and 29%
Population Membrane Permeable-Phenotype (%) [2]: 0%
Population Mitochondria Different-Phenotype (%) [2]: 95%
Population Mitotic Cells (%) [2]: 37% and 22%
Population Normal (%) [2]: 64% and 70%
Population Pyknosed Nuclei (%) [2]: 30% and 28%
Population Tubulin-Different-Phenotype (%) [2]: 79% and 81%
Total Cell Count [2]: 269 and 181
Population Apoptotic (%) [3]: 72% and 74%
Population Fragmented Nuclei (%) [3]: 15% and 9%
Population Healthy Nuclei (%) [3]: 62% and 67%
Population Hoechst High Intensity Objects (%) [3]: 27% and 26%
Population Membrane Permeable-Phenotype (%) [3]: 0%
Population Mitochondria Different-Phenotype (%) [3]: 85% and 89%
Population Mitotic Cells (%) [3]: 27% and 25%
Population Normal (%) [3]: 72% and 73%
Population Pyknosed Nuclei (%) [3]: 22% and 23%
Population Tubulin-Different-Phenotype (%) [3]: 74% and 70%
Total Cell Count [3]: 222 and 207
Population Apoptotic (%) [4]: 74% and 88%
Population Fragmented Nuclei (%) [4]: 19% and 10%
Population Healthy Nuclei (%) [4]: 55% and 68%
Population Hoechst High Intensity Objects (%) [4]: 49% and 34%
Population Membrane Permeable-Phenotype (%) [4]: 0%
Population Mitochondria Different-Phenotype (%) [4]: 96% and 98%
Population Mitotic Cells (%) [4]: 25% and 11%
Population Normal (%) [4]: 50% and 65%
Population Pyknosed Nuclei (%) [4]: 24% and 20%
Population Tubulin-Different-Phenotype (%) [4]: 52% and 77%
Total Cell Count [4]: 314 and 197
Population Apoptotic (%) [5]: 67% and 81%
Population Fragmented Nuclei (%) [5]: 16% and 6%
Population Healthy Nuclei (%) [5]: 59% and 65%
Population Hoechst High Intensity Objects (%) [5]: 30% and 26%
Population Membrane Permeable-Phenotype (%) [5]: 0%
Population Mitochondria Different-Phenotype (%) [5]: 79% and 95%
Population Mitotic Cells (%) [5]: 32% and 18%
Population Normal (%) [5]: 69% and 73%
Population Pyknosed Nuclei (%) [5]: 23% and 27%
Population Tubulin-Different-Phenotype (%) [5]: 71% and 74%
Total Cell Count [5]: 239 and 184
Population Apoptotic (%) [6]: 55% and 80%
Population Fragmented Nuclei (%) [6]: 62% and 47%
Population Healthy Nuclei (%) [6]: 14% and 30%
Population Hoechst High Intensity Objects (%) [6]: 67% and 58%
Population Membrane Permeable-Phenotype (%) [6]: 0%
Population Mitochondria Different-Phenotype (%) [6]: 100% and 94%
Population Mitotic Cells (%) [6]: 44% and 20%
Population Normal (%) [6]: 32% and 41%
Population Pyknosed Nuclei (%) [6]: 23% and 21%
Population Tubulin-Different-Phenotype (%) [6]: 23% and 57%
Total Cell Count [6]: 361 and 277

CN1C[C@H](C(=O)N[C@]2(C)O[C@@]3(O)[C@@H]4CCCN4C(=O)[C@H](Cc4ccccc4)N3C2=O)C[C@@H]2c3cccc4[nH]cc(c34)C[C@H]21.CS(=O)(=O)O [DIHYDROERGOTAMINE MESYLATE]
Population Apoptotic (%) [1]: 38% and 46%
Population Fragmented Nuclei (%) [1]: 6% and 3%
Population Healthy Nuclei (%) [1]: 84% and 81%
Population Hoechst High Intensity Objects (%) [1]: 5%
Population Membrane Permeable-Phenotype (%) [1]: 0%
Population Mitochondria Different-Phenotype (%) [1]: 41% and 65%
Population Mitotic Cells (%) [1]: 61% and 53%
Population Normal (%) [1]: 94%
Population Pyknosed Nuclei (%) [1]: 8% and 14%
Population Tubulin-Different-Phenotype (%) [1]: 26% and 17%
Total Cell Count [1]: 418 and 285
Population Apoptotic (%) [2]: 31% and 53%
Population Fragmented Nuclei (%) [2]: 7% and 5%
Population Healthy Nuclei (%) [2]: 76% and 80%
Population Hoechst High Intensity Objects (%) [2]: 9% and 11%
Population Membrane Permeable-Phenotype (%) [2]: 0%
Population Mitochondria Different-Phenotype (%) [2]: 48% and 61%
Population Mitotic Cells (%) [2]: 68% and 46%
Population Normal (%) [2]: 90% and 88%
Population Pyknosed Nuclei (%) [2]: 15% and 13%
Population Tubulin-Different-Phenotype (%) [2]: 29% and 23%
Total Cell Count [2]: 403 and 435
Population Apoptotic (%) [3]: 28% and 51%
Population Fragmented Nuclei (%) [3]: 9% and 7%
Population Healthy Nuclei (%) [3]: 80% and 84%
Population Hoechst High Intensity Objects (%) [3]: 4% and 3%
Population Membrane Permeable-Phenotype (%) [3]: 0%
Population Mitochondria Different-Phenotype (%) [3]: 28% and 41%
Population Mitotic Cells (%) [3]: 71% and 48%
Population Normal (%) [3]: 95% and 96%
Population Pyknosed Nuclei (%) [3]: 9% and 8%
Population Tubulin-Different-Phenotype (%) [3]: 20% and 12%
Total Cell Count [3]: 621 and 341
Population Apoptotic (%) [4]: 27% and 32%
Population Fragmented Nuclei (%) [4]: 10% and 9%
Population Healthy Nuclei (%) [4]: 76% and 84%
Population Hoechst High Intensity Objects (%) [4]: 5% and 6%
Population Membrane Permeable-Phenotype (%) [4]: 0%
Population Mitochondria Different-Phenotype (%) [4]: 33% and 39%
Population Mitotic Cells (%) [4]: 72% and 67%
Population Normal (%) [4]: 94% and 93%
Population Pyknosed Nuclei (%) [4]: 13% and 6%
Population Tubulin-Different-Phenotype (%) [4]: 26% and 16%
Total Cell Count [4]: 480 and 567
Population Apoptotic (%) [5]: 29% and 28%
Population Fragmented Nuclei (%) [5]: 14% and 12%
Population Healthy Nuclei (%) [5]: 78% and 82%
Population Hoechst High Intensity Objects (%) [5]: 2%
Population Membrane Permeable-Phenotype (%) [5]: 1% and 0%
Population Mitochondria Different-Phenotype (%) [5]: 17% and 23%
Population Mitotic Cells (%) [5]: 70% and 71%
Population Normal (%) [5]: 97%
Population Pyknosed Nuclei (%) [5]: 6% and 5%
Population Tubulin-Different-Phenotype (%) [5]: 11% and 9%
Total Cell Count [5]: 1011 and 524
Population Apoptotic (%) [6]: 22% and 31%
Population Fragmented Nuclei (%) [6]: 15%
Population Healthy Nuclei (%) [6]: 76% and 77%
Population Hoechst High Intensity Objects (%) [6]: 2% and 1%
Population Membrane Permeable-Phenotype (%) [6]: 0%
Population Mitochondria Different-Phenotype (%) [6]: 20% and 21%
Population Mitotic Cells (%) [6]: 77% and 68%
Population Normal (%) [6]: 97% and 98%
Population Pyknosed Nuclei (%) [6]: 7% and 6%
Population Tubulin-Different-Phenotype (%) [6]: 12% and 11%
Total Cell Count [6]: 778 and 793
